A short description of data set [1]: Inhibition of Escherichia coli DNA polymerase 3 beta assessed as inhibition of 5-carboxyfluorescein-QLDLF binding by fluorescence polarization-based competition assay. The essentials: (§1)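 Competition fluorescence polarization with E. coli sliding clamp and tracer 5-carboxyfluorescein-QLDLF (Kd 70 nM). Inhibition of tracer binding plotted against inhibitor concentration. IC50 converted to Ki using the Kenakin correction for ligand depletion.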

Data set [2] has as its system Escherichia coli. Kind of data set: Inhibition of Escherichia coli DNA polymerase 3 beta assessed as inhibition of M13 ssDNA replication at 500 to 1000 uM after 60 mins by agarose gel electrophoresis-UV transilluminator analysis in presence of polymerase 3 alpha and reconstituted clamp loader complex gamm3-delta-delta'. The gist of the method:
(§2)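 Reconstituted replication of 3 nM RNA-primed M13 ssDNA in 20 mM Tris-HCl pH 7.6, 10 mM MgCl2, 0.8 mM ATP, 8.4 mM DTT, 0.6 mM each dNTP, 120 mM NaCl, with 211 nM Pol III α, 700 nM SSB tetramer, 210 nM β dimer, 42 nM γ3δδ′. Compounds added at 0 °C, final 3.4% DMSO. Run 60 min at 30 °C, quenched with EDTA/SDS, products resolved on 0.7% agarose, SYBR Gold stained, viewed by UV.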

Data set [3] can be described thus: Distribution coefficient, log D of the compound at pH 7.2. It counts as physicochemical. The settings on record: octanol/water.
The subject of data set [4] is Escherichia coli. Kind of data set: Inhibition of Escherichia coli DNA polymerase 3 beta assessed as inhibition of 5-carboxyfluorescein-QLDLF binding at <1 mM by fluorescence polarization-based competition assay. The gist of the method:
as §1

Data set [5] deals with Escherichia coli. The data set is described as follows: Antibacterial activity against Escherichia coli DH5[alpha] after 24 hrs by broth microdilution method. It counts as functional. The essentials:
(§3)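 CLSI broth microdilution in cation-adjusted Mueller Hinton II broth. Overnight cultures diluted to 5 × 10⁴ CFU/mL. Compounds from 100 mM DMSO stocks, serially 2-fold diluted. OD read at 595 nm before and after 24 h at 37 °C. MIC taken as lowest concentration with background-subtracted OD <0.1. Controls: medium blank, DMSO vehicle, antibiotic.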

The next data set has as its system Acinetobacter baylyi. Kind of data set: Antibacterial activity against Acinetobacter baylyi ADP1 after 24 hrs by broth microdilution method. It counts as functional. The following applies: ADP1, 24 h. The gist of the method: as §3
A further data set has as its system Bacillus subtilis. Kind of data set: Antibacterial activity against Bacillus subtilis SU5 after 24 hrs by broth microdilution method. In kind it is functional. The settings on record: SU5, 24 h. The gist of the method:
as §3

The next data set relates to Staphylococcus aureus. Kind of data set: Antibacterial activity against Staphylococcus aureus NCTC 8325 after 24 hrs by broth microdilution method. In kind it is functional. The following applies: NCTC 8325, 24 h. The essentials: as §3
The test system of data set [6] is Escherichia coli. Kind of data set: Inhibition of Escherichia coli DNA polymerase 3 beta assessed as inhibition of M13 ssDNA replication at 250 uM after 60 mins by agarose gel electrophoresis-UV transilluminator analysis in presence of polymerase 3 alpha and reconstituted clamp loader complex gamm3-delta-delta'. The essentials: as §2

The record followed here is ChEMBL document CHEMBL3232766, “Discovery of lead compounds targeting the bacterial sliding clamp using a fragment-based approach” (J Med Chem, 2014).

Converted amounts (≈) assume the structure as drawn. The source made the active and inactive calls. The calls are words filed in the database; no cut-off is given here.

As for `Clc1ccc2c(c1)c1ccccc1n2CC1CO1` (centres undefined), in data set [1], the IC50 was 358 µM and the Ki is 199 µM. Also, the inhibition result in the data set on Escherichia coli [2] was “Active”. In [3], this molecule showed a logD of 4.93.

In the case of `O=[N+]([O-])c1ccc2cn[nH]c2c1`, the inhibition result with Escherichia coli [4] was “inactive”.

`O=C(O)c1ccc(-c2ccc(F)cc2)cc1`: the IC50 in [1] is 504 µM. In data set [1], the Ki stood at 280 µM. Moreover, the inhibition result in the data set with Escherichia coli [2] is “Active”. The MIC against Escherichia coli [5] amounted to 2500 µM (≈ 541 µg/mL); in the data set with Acinetobacter baylyi it was 5000 µM (≈ 1080 µg/mL); against Bacillus subtilis, 2500 µM (≈ 541 µg/mL); in the data set with Staphylococcus aureus, 5000 µM (≈ 1080 µg/mL). The logD in data set [3] (read-out: logD) is -3.17.

`O=C(O)c1cc2[nH]c3c(c2cc1Cl)CCCC3`: the IC50 in [1] was 389 µM. In data set [1], the Ki came out at 216 µM. The inhibition result in the data set on Escherichia coli [2] was “Active”. Moreover, the MIC against Escherichia coli [5] is 2500 µM (≈ 624 µg/mL); with Acinetobacter baylyi it was 5000 µM (≈ 1250 µg/mL); against Bacillus subtilis, 2500 µM (≈ 624 µg/mL); in the data set with Staphylococcus aureus it was 2500 µM (≈ 624 µg/mL). Further, in data set [3] (read-out: logD), the logD is -0.48.

In the case of `NC(=O)c1ccc(F)c(F)c1`, the inhibition result in the data set with Escherichia coli [4] was “inactive”.

For the molecule `O=C(O)[C@@H]1CCCc2c1[nH]c1ccc(Cl)cc21`, the IC50 in data set [1] was determined as 115 µM. The Ki in data set [1] is 64 µM. In addition, the inhibition result in the data set on Escherichia coli [6] was “Active”. Further, the MIC in the data set on Escherichia coli [5] is 313 µM (≈ 78.2 µg/mL); in the data set with Acinetobacter baylyi, 313 µM (≈ 78.2 µg/mL); in the data set on Bacillus subtilis, 156 µM (≈ 39 µg/mL); against Staphylococcus aureus, 156 µM (≈ 39 µg/mL). Besides, the logD in [3] (read-out: logD) was found to be 0.36.

`CCOC(=O)[C@@H]1CCCc2c1[nH]c1ccc(Cl)cc21`: the IC50 in [1] stood at 899 µM. The Ki in data set [1] amounted to 499 µM. The MIC in the data set on Escherichia coli [5] was determined as 78 µM (≈ 21.7 µg/mL); against Acinetobacter baylyi, 156 µM (≈ 43.3 µg/mL); in the data set on Bacillus subtilis it was 78 µM (≈ 21.7 µg/mL); against Staphylococcus aureus, 78 µM (≈ 21.7 µg/mL). In addition, the logD in data set [3] (read-out: logD) was determined as 4.44.

Turning to `O=[N+]([O-])c1ccc2[nH]ccc2c1`, the inhibition entry in the data set with Escherichia coli [4] was “inactive”.

For `O=C1Nc2ccc(Cl)cc2C1=O`, the inhibition result with Escherichia coli [4] is “inactive”.

Turning to `COC(=O)[C@@H]1CCCc2c1[nH]c1ccc(Cl)cc21`, the IC50 in data set [1] is over 1000 µM. The MIC against Escherichia coli [5] amounted to 156 µM (≈ 41.1 µg/mL); against Acinetobacter baylyi, 78 µM (≈ 20.6 µg/mL); against Bacillus subtilis, 78 µM (≈ 20.6 µg/mL); against Staphylococcus aureus, 156 µM (≈ 41.1 µg/mL).
